Measured values collected from several papers.
Each line is one published result; the experiments were not run side by side.
Technique: competition with immobilised ligand
RPS6KA3 C-terminal kinase domain: Ribosomal protein S6 kinase alpha-3, C-terminal kinase domain (RPS6KA3, Homo sapiens, UniProt P51812)
RPS6KA3 N-terminal kinase domain: Ribosomal protein S6 kinase alpha-3, N-terminal kinase domain (RPS6KA3, Homo sapiens, UniProt P51812)

| Structure (SMILES) | target | effect on | tested at | remaining binding |
| --- | --- | --- | --- | --- |
| O=C(c1ccc(Nc2nccc(-c3cc4ccccc4s3)n2)cc1)N1CCC(N2CCCC2)CC1 | RPS6KA3 C-terminal kinase domain | binding | 1 µM | 66% |
| c1cncc(-c2cccc(Nc3nccc(NC4CCCCC4)n3)c2)c1 | RPS6KA3 C-terminal kinase domain | binding | 10 µM | 79% |
| O=C(c1ccc(Nc2ncc(Cl)c(-c3ccc(Cl)s3)n2)cc1)N1CCC(N2CCCC2)CC1 | RPS6KA3 N-terminal kinase domain | binding | 1 µM | 30% |
| O=C(Nc1ccc(Oc2ccc(F)cc2)cc1)N1CCc2ncccc2[C@H]1c1ccc(F)cc1 | RPS6KA3 C-terminal kinase domain | cell-free assay | 1 µM | 97% |
| c1cnn2ncc(-c3ccnc(N4CCC45COC5)n3)c2c1 | RPS6KA3 N-terminal kinase domain | binding | 1 µM | 61% |
| CCN1CCN(Cc2ccc(C(=O)Nc3ccc(C)c(Oc4ccc5c(c4)CC(=O)N5)c3)cc2C(F)(F)F)CC1 | RPS6KA3 C-terminal kinase domain | binding | 1 µM | 100% |
| C[C@H]1CCN(c2nccc(-c3cnn4ncccc34)n2)C1 | RPS6KA3 C-terminal kinase domain | binding | 1 µM | 93% |
| Cc1c(NC(=O)c2cc(C(N)=O)nc3cc(F)ccc23)c(C(F)(F)F)nn1Cc1ccc(C(C)(C)C)cc1 | RPS6KA3 C-terminal kinase domain | cell-free assay | 1 µM | 100% |
| COc1ccnn2ncc(-c3ccnc(N(C)C)n3)c12 | RPS6KA3 N-terminal kinase domain | binding | 1 µM | 85% |
| O=C(Nc1c[nH]nc1C(=O)NC1CCNCC1)c1cc(F)cc(F)c1 | RPS6KA3 N-terminal kinase domain | binding | 1 µM | 74% |
| NS(=O)(=O)c1cc(NC(=O)C2(c3ccccc3Cl)CC2)ccc1Oc1cccc(Cl)c1 | RPS6KA3 N-terminal kinase domain | cell-free assay | 1 µM | 92% |
| COc1cnc(Nc2cccc(S(N)(=O)=O)c2)nc1N1CCN(c2ccccc2)C(=O)C1 | RPS6KA3 N-terminal kinase domain | binding | 1 µM | 64% |
| Cc1cnc(Nc2ccc(C(=O)N3CCC(N4CCCC4)CC3)cc2)nc1-c1cc2ccccc2s1 | RPS6KA3 N-terminal kinase domain | binding | 1 µM | 22% |
| Cc1noc([C@H]2C[C@@H](c3ccc(C(F)(F)F)cc3)CN(C(=O)N3CCS(=O)(=O)C3)C2)n1 | RPS6KA3 N-terminal kinase domain | cell-free assay | 1 µM | 100% |
| CNC(=O)[C@@H]1CC[C@@H](n2c(-c3ccc4cnccc4c3)nc3ccc(C(=O)NCc4cccc(C(N)=O)c4)cc32)C1 | RPS6KA3 N-terminal kinase domain | binding | 1 µM | 87% |
| C[C@@H](c1ccc(-n2cnc3c(N)ncnc32)cc1)N1CCc2nn(C)c(Cc3ccccc3)c2C1=O | RPS6KA3 N-terminal kinase domain | binding | 0.1 µM | 56% |
| COc1ncc2cc3ccccc3nc2c1C#N | RPS6KA3 C-terminal kinase domain | cell-free assay | 5 µM | 96% |

| Structure (SMILES) | target | effect on | tested at | remaining binding |
| --- | --- | --- | --- | --- |
| CN(C)c1ncc(F)c(-c2cnn3ncccc23)n1 | RPS6KA3 C-terminal kinase domain | binding | 1 µM | 68% |
| O=S(=O)(NC1CCC(c2cc(F)ccc2F)(S(=O)(=O)c2ccc(Cl)cc2)CC1)C(F)(F)F (stereo not shown) | RPS6KA3 C-terminal kinase domain | cell-free assay | 1 µM | 83% |
| FC(F)(F)Oc1cccc(-c2cnc3ccc(-c4ccncc4)nn23)c1 | RPS6KA3 N-terminal kinase domain | binding | 5 µM | 57% |
| CC(C)(C)c1ccc(-c2nc(CBr)nn2-c2cccc(O)c2)cc1 | RPS6KA3 N-terminal kinase domain | cell-free assay | 10 µM | 74% |
| CCCOc1ccc([C@H]2[C@H](C(=O)O)[C@@H](c3ccc4c(c3)OCO4)CN2CC(=O)Nc2c(CC)cccc2CC)cc1 | RPS6KA3 N-terminal kinase domain | cell-free assay | 1 µM | 72% |
| CN(C)c1nccc(-c2cnn3ncccc23)n1 | RPS6KA3 C-terminal kinase domain | binding | 1 µM | 99% |
| O=C(NCC1CCOCC1)c1n[nH]cc1NC(=O)c1c(F)cccc1F | RPS6KA3 C-terminal kinase domain | binding | 1 µM | 98% |
| O=C(O)[C@H]1[C@H](Cn2nnc3ccccc3c2=O)CC[C@@H]1C(=O)c1ccc(OCCC2CCOCC2)cc1 | RPS6KA3 N-terminal kinase domain | cell-free assay | 1 µM | 81% |
| Cc1cnn2ncc(-c3ccnc(N(C)C)n3)c2c1 | RPS6KA3 C-terminal kinase domain | binding | 1 µM | 100% |
| O=C(NCCCN1CCOCC1)c1ccc(Nc2nccc(-c3cc4ccccc4s3)n2)cc1 | RPS6KA3 C-terminal kinase domain | binding | 1 µM | 73% |
| N[C@@H]1CCN(c2nccc(-c3cnn4ncccc34)n2)C1 | RPS6KA3 C-terminal kinase domain | binding | 1 µM | 41% |
| COc1cnc(Nc2cccc(S(N)(=O)=O)c2)nc1N1CCN(c2ccccc2)CC1 | RPS6KA3 C-terminal kinase domain | binding | 1 µM | 81% |
| O=C(NCCCN1CCOCC1)c1ccc(Nc2ncc(Cl)c(-c3ccc(Cl)s3)n2)cc1 | RPS6KA3 C-terminal kinase domain | binding | 1 µM | 100% |
| Nc1ncc2c(n1)-c1c([nH]c3ccc(C#CC4CC4)cc13)CCCC2 | RPS6KA3 C-terminal kinase domain | binding | 1 µM | 100% |
| CCc1ccccc1C(=O)Nc1n[nH]c2c(C)c(F)c(C3C(C#N)=C(C)N(C)C(C)=C3C#N)cc12 | RPS6KA3 N-terminal kinase domain | cell-free assay | 1 µM | 0.3% |
| O=C(c1ccc(Nc2ncc(Cl)c(-c3cc4ccccc4s3)n2)cc1)N1CCC(N2CCCC2)CC1 | RPS6KA3 C-terminal kinase domain | binding | 1 µM | 77% |
| C=CC(=O)N1CCC(C(=O)NCC(=O)N2CCN(c3nc(-c4cnc(N)nc4C(F)F)nc(N4CCOCC4)n3)CC2)CC1 | RPS6KA3 N-terminal kinase domain | binding | 1 µM | 85% |
